Measurements from ChEMBL document CHEMBL3352788, “Characterization of selective exosite-binding inhibitors of matrix metalloproteinase 13 that prevent articular cartilage degradation in vitro” (J Med Chem, 2014).
pIC50: −log10 of the molar value. Each block holds one molecule with its values, some of them ahead of it.

Experiments:
[1] = biological target: T1, Cytochrome P450 3A4 (Homo sapiens, UniProt P08684); assay: Inhibition of CYP3A4 (unknown origin) using midazolam substrate; format: ADME
Outline: (§1)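 Reactions stopped with acetonitrile/0.1% formic acid plus labelled internal standard. Metabolite measured by LC-MS area ratio. IC50 by linear interpolation.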

[2] = biological target: T2, Cytochrome P450 2C8 (Homo sapiens, UniProt P10632); assay: Inhibition of CYP2C8 (unknown origin) using amodiaquine substrate; format: ADME
T2 sequence (P10632 whole entry): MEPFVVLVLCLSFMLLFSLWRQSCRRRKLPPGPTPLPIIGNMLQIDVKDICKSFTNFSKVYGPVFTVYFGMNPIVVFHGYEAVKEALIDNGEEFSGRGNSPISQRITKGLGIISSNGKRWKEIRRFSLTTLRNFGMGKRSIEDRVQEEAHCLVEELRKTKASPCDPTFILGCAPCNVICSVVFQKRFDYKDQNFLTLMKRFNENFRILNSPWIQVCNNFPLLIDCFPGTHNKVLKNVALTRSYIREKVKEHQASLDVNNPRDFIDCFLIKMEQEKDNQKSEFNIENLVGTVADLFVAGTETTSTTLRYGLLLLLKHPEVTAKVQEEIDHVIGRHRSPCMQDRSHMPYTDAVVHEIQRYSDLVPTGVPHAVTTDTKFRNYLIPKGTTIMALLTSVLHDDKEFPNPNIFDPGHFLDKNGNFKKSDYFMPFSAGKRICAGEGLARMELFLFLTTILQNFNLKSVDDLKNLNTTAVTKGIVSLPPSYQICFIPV
Outline: (§2)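 Human liver microsomes with probe substrate and an NADPH-regenerating system in 0.1 M potassium phosphate pH 7.4 at 37 °C, run in duplicate. Inhibitor at 0–20 μM (0–2.5 μM for one compound), eight concentrations. Reactions were stopped with acetonitrile/formic acid containing isotope-labelled internal standard, and metabolite area ratios were compared with and without inhibitor. IC50 was taken by linear interpolation between bracketing concentrations.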

[3] = biological target: T3, Collagenase 3 (Homo sapiens, UniProt P45452); assay: Inhibition of full-length recombinant human MMP-13 assessed as bovine type-2 collagen hydrolysis after 22 hrs by fluorescence assay
[4] = biological target: Cytochrome P450 2C9 (Homo sapiens, UniProt P11712); assay: Inhibition of CYP2C9 (unknown origin) using diclofenac substrate; format: ADME; outline: as §2
Chain of Cytochrome P450 2C9 (P11712 whole entry): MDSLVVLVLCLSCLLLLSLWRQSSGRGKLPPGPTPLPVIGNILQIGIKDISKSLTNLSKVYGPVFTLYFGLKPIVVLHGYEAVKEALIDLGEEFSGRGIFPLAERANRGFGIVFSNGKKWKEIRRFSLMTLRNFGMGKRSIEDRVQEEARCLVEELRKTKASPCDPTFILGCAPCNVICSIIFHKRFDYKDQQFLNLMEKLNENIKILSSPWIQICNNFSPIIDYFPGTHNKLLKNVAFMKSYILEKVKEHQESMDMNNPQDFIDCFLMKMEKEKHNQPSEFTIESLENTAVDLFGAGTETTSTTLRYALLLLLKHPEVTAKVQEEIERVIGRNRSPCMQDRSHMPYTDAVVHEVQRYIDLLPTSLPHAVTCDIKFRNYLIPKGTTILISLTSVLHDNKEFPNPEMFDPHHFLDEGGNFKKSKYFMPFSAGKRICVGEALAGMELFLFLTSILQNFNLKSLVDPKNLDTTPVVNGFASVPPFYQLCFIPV

[5] = biological target: Cytochrome P450 2C19 (Homo sapiens, UniProt P33261); assay: Inhibition of CYP2C19 (unknown origin) using (S)-mephentoin substrate; format: ADME; outline: as §2
Chain of Cytochrome P450 2C19 (P33261 whole entry): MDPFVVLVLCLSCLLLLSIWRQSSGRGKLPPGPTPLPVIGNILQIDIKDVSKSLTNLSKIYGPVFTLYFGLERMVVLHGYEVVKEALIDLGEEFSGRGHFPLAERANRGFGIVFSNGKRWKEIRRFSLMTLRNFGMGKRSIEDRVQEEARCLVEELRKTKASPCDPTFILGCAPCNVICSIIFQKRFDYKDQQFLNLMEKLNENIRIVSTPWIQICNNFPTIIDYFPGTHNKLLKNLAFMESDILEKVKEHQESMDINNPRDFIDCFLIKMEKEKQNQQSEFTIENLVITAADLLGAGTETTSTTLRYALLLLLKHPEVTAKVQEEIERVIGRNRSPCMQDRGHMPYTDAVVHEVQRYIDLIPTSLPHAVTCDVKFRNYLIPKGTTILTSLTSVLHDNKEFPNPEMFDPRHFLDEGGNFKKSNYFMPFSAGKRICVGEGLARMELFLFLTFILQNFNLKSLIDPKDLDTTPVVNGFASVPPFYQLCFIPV

[6] = biological target: T1, Cytochrome P450 3A4; assay: Inhibition of CYP3A4 (unknown origin) using testosterone substrate; format: ADME; outline: as §1
[7] = biological target: Cytochrome P450 2D6 (Homo sapiens, UniProt P10635); assay: Inhibition of CYP2D6 (unknown origin) using dextromethophan substrate; format: ADME; outline: as §2
Chain of Cytochrome P450 2D6 (P10635 whole entry): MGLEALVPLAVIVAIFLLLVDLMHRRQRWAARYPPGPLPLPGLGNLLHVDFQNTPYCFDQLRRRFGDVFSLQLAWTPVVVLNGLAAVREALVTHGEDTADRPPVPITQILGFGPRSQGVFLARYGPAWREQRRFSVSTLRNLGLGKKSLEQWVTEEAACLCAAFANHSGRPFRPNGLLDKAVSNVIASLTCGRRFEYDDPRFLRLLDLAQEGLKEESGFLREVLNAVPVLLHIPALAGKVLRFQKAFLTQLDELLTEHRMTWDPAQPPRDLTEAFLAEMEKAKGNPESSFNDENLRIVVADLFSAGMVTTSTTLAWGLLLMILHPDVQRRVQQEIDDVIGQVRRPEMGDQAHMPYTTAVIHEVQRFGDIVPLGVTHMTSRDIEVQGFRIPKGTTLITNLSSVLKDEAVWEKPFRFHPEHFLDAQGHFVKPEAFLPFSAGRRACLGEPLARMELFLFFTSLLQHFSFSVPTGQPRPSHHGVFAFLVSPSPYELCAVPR

[8] = test system: Liver microsome; assay: Half life in human liver microsomes by LC-MS/MS analysis; format: ADME
Outline: (§3)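 Compound at 1 μM with 1 mg/mL liver microsomes in 100 mM potassium phosphate pH 7.4 at 37 °C with shaking. Reaction started with 1 mM NADPH (final). Aliquots were taken at 0, 5, 10, 20, 40 and 60 min and quenched in acetonitrile. Parallel incubations without NADPH were run.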

[9] = biological target: T3, Collagenase 3; assay: Non-competitive inhibition of full-length recombinant human MMP-13 assessed as fTHP-15 substrate hydrolysis
[10] = biological target: T4, Cytochrome P450 2B6 (Homo sapiens, UniProt P20813); assay: Inhibition of CYP2B6 (unknown origin) using bupropion substrate; format: ADME; outline: as §2
T4 sequence (P20813 whole entry): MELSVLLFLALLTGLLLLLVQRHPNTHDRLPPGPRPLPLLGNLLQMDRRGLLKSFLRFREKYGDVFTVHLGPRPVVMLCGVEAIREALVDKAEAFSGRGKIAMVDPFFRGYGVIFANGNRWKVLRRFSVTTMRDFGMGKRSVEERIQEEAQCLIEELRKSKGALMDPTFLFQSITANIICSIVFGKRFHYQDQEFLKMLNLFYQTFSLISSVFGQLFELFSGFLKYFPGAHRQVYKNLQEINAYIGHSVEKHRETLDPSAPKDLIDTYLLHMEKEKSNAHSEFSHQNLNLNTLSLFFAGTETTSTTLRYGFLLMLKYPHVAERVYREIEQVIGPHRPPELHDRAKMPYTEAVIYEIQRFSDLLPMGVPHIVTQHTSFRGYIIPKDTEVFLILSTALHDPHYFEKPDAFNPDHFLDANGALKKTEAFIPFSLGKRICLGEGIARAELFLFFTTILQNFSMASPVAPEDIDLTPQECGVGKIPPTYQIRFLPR

[11] = biological target: T5, Cytochrome P450 1A2 (Homo sapiens, UniProt P05177); assay: Inhibition of CYP1A2 (unknown origin) using tacrin substrate; format: ADME; outline: as §2
T5 sequence (P05177 whole entry): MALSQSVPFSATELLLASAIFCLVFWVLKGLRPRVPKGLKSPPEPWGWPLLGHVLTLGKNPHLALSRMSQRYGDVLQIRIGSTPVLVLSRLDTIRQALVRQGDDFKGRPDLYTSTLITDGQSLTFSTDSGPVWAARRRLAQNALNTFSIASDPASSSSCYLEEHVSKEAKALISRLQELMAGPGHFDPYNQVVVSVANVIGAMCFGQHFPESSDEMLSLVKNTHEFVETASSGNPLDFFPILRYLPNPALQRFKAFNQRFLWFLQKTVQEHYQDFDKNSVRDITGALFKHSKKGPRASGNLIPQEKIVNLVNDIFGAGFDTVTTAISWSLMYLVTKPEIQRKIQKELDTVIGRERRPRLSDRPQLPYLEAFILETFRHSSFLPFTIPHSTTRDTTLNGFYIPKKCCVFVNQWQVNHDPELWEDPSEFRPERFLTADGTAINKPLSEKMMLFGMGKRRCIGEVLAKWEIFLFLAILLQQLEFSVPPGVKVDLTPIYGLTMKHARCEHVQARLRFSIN

[12] = biological target: T3, Collagenase 3; assay: Competitive inhibition of full-length recombinant human MMP-13 assessed as fTHP-15 substrate hydrolysis by Lineweaver-Burke plot analysis
Outline: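 Pro-MMP-13 activated with 1 mM APMA for 2 h at 37 °C. Enzyme at 4 nM was incubated with fTHP-15 at 2–25 μM and varying inhibitor in Tris pH 7.5/NaCl/CaCl2/Brij-35 buffer at room temperature. Fluorescence was read at ex 324/em 393 nm, and rates were taken from the linear portion. Mechanism was assigned by a mixed-model nonlinear fit (α parameter) and confirmed by Lineweaver–Burke plots.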

[13] = biological target: T3, Collagenase 3; conditions: 50 uM
[14] = test system: Liver microsome; assay: Half life in rat liver microsomes by LC-MS/MS analysis; format: ADME; outline: as §3
[15] = test system: Liver; assay: Half life in mouse liver microsomes by LC-MS/MS analysis; format: ADME; outline: as §3

T1 sequence (P08684 whole entry): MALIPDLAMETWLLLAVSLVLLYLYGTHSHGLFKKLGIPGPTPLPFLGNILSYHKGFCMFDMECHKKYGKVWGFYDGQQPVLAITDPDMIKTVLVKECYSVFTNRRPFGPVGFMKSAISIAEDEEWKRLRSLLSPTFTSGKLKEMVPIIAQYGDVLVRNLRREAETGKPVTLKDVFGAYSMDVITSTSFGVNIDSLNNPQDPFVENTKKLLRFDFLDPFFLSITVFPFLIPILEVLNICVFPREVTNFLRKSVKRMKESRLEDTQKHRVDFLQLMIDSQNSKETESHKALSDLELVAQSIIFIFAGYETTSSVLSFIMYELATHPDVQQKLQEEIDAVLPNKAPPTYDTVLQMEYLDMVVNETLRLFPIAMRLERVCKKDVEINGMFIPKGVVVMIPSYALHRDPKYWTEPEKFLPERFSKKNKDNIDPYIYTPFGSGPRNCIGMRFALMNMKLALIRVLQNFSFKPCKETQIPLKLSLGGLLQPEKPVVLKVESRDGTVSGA

SMILES: Cc1ccc(CSc2nc3c(c(=O)[nH]2)CCC3)cc1
pIC50 [1]: < 4.70
pIC50 [2]: < 4.70
pIC50 [3]: 6.40
pIC50 [4]: 5.06
pIC50 [5]: 5.10
pIC50 [6]: < 4.70
pIC50 [7]: < 4.70
t1/2 [8]: 7.3 min
pIC50 [9]: 5.62
pIC50 [10]: < 4.70
pIC50 [11]: 5.43

Kb [12]: 1200 µM
SMILES: CC(=O)NO

inhibition [13]: 70%
SMILES: O=C(O)CN(CCN(CC(=O)O)CC(=O)O)CC(=O)O

t1/2 [14]: 26.5 min
t1/2 [8]: 44.1 min
t1/2 [15]: 12.3 min
SMILES: CCN(CC)CCNC(=O)c1c(C)[nH]c(/C=C2\C(=O)Nc3ccc(F)cc32)c1C [SUNITINIB]
